# Laboratory results as given in ChEMBL document CHEMBL4715813, “Allicin-inspired pyridyl disulfides as antimicrobial agents for multidrug-resistant Staphylococcus aureus” (Eur J Med Chem, 2018).
# The source made the active and inactive calls. No cut-off for these calls is given here.
# Legend:
# Staphylococcus aureus [1] = experiment: Induction of intracellular oxidant species generation in Staphylococcus aureus ATCC 25923 after 1 hr by colorimetric based NBT assay; format: functional, organism-based
# How it was run: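 Cells at OD600 1.5 in HBSS mixed with 1 mg/mL aqueous NBT and agent (added from 2 mM stock) or DMSO/water, shaken for 1 h at 37 °C. Stopped with 0.1 M HCl and centrifuged; pellet formazan solubilized in DMSO/KOH/HBSS and read at OD560.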
# Staphylococcus aureus [2] = experiment: Induction of intracellular oxidant species generation in Staphylococcus aureus ATCC 25923 by DCFH-DA dye based fluorescence assay; format: functional, organism-based
# How it was run: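 OD600 1.5 suspension of S. aureus […] in HBSS given agent (from 2 or 10 mM stock), DMSO or water, then DCFH diacetate from a 100 μM stock in DMSO. Intracellular oxidation read by fluorescence (ex 485, em 535 nm).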
# Klebsiella pneumoniae = experiment: Antibacterial activity against multidrug-resistant Klebsiella pneumoniae ATCC 700603 assessed as zone of inhibition by disc diffusion method; format: functional
# Enterobacter cloacae = experiment: Antibacterial activity against Enterobacter cloacae ATCC 23355 assessed as zone of inhibition by disc diffusion method; format: functional
# Escherichia coli = experiment: Antibacterial activity against beta-lactam resistant Escherichia coli BAA 2326 assessed as zone of inhibition by disc diffusion method; format: functional
# Acinetobacter baumannii [3] = experiment: Antibacterial activity against multidrug-resistant Acinetobacter baumannii BAA 1605 assessed as zone of inhibition by disc diffusion method; format: functional
# Bacillus anthracis = experiment: Antibacterial activity against Bacillus anthracis Sterne 34F2 assessed as zone of inhibition by disc diffusion method; format: functional
# Enterococcus faecium = experiment: Antibacterial activity against vancomycin-resistant Enterococcus faecium ATCC 700221 assessed as zone of inhibition by disc diffusion method; format: functional
# Enterococcus faecalis = experiment: Antibacterial activity against vancomycin-susceptible Enterococcus faecalis ATCC 29212 assessed as zone of inhibition by disc diffusion method; format: functional
# Staphylococcus aureus [4] = experiment: Antibacterial activity against methicillin-susceptible Staphylococcus aureus ATCC 25923 assessed as zone of inhibition by disc diffusion method; format: functional
# Staphylococcus aureus [5] = experiment: Antibacterial activity against community acquired methicillin-resistant Staphylococcus aureus BAA 1747 assessed as zone of inhibition by disc diffusion method; format: functional
# Staphylococcus aureus [6] = experiment: Antibacterial activity against hospital acquired methicillin-resistant Staphylococcus aureus ATCC 43300 assessed as zone of inhibition by disc diffusion method; format: functional
# Staphylococcus aureus [7] = experiment: Antibacterial activity against heterogeneous vancomycin-intermediate resistant Staphylococcus aureus Mu3 ATCC 700698 assessed as zone of inhibition by disc diffusion method; format: functional
# Staphylococcus aureus [8] = experiment: Antibacterial activity against vancomycin-intermediate resistant Staphylococcus aureus Mu50 ATCC 700699 assessed as zone of inhibition by disc diffusion method; format: functional
# Staphylococcus aureus [9] = experiment: Antibacterial activity against vancomycin-resistant Staphylococcus aureus HIP11714 assessed as zone of inhibition by disc diffusion method; format: functional
# [10] = test system: Staphylococcus epidermidis; experiment: Antibacterial activity against Staphylococcus epidermidis ATCC 14990 assessed as zone of inhibition by disc diffusion method; format: functional
# Acinetobacter baumannii [11] = experiment: Antibacterial activity against Acinetobacter baumannii ATCC 19606 assessed as zone of inhibition by disc diffusion method; format: functional
# Pseudomonas aeruginosa = experiment: Antibacterial activity against Pseudomonas aeruginosa ATCC 15422 assessed as zone of inhibition by disc diffusion method; format: functional
# Staphylococcus aureus [12] = experiment: Antibacterial activity against methicillin-susceptible Staphylococcus aureus ATCC 25923 assessed as bacterial growth inhibition incubated for 20 hrs by broth dilution method; format: functional
# How it was run: (§1)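 Broth microdilution: 0.5 McFarland suspension from an overnight culture, diluted 1:100 in cation-adjusted Mueller Hinton broth (CAMHB), given serial dilutions of test agent for 20 h at 37 °C. MIC is the lowest concentration with no visible growth.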
# Staphylococcus aureus [13] = experiment: Antibacterial activity against methicillin-resistant Staphylococcus aureus ATCC 43300 assessed as bacterial growth inhibition incubated for 20 hrs by broth dilution method; format: functional; how it was run: as §1
# Staphylococcus aureus [14] = experiment: Antibacterial activity against linezolid-resistant Staphylococcus aureus assessed as bacterial growth inhibition incubated for 20 hrs by broth dilution method; format: functional; how it was run: as §1
# Staphylococcus aureus [15] = experiment: Antibacterial activity against heterogeneous vancomycin-intermediate Staphylococcus aureus Mu3 ATCC 700698 assessed as bacterial growth inhibition incubated for 20 hrs by broth dilution method; format: functional; how it was run: as §1
# Staphylococcus aureus [16] = experiment: Antibacterial activity against vancomycin-intermediate resistant Staphylococcus aureus Mu50 ATCC 700699 assessed as bacterial growth inhibition incubated for 20 hrs by broth dilution method; format: functional; how it was run: as §1
# Staphylococcus aureus [17] = experiment: Antibacterial activity against vancomycin-resistant Staphylococcus aureus HIP11714 assessed as inhibition of bacterial growth incubated for 20 hrs by broth microdilution method; format: functional; details: HIP11714, 20 h; how it was run: as §1
# Staphylococcus aureus [18] = experiment: Antibacterial activity against vancomycin-intermediate Staphylococcus aureus clinical isolate 12 assessed as bacterial growth inhibition after 20 hrs by broth microdilution assay; format: functional; how it was run: as §1
# Staphylococcus aureus [19] = experiment: Antibacterial activity against vancomycin-resistant Staphylococcus aureus clinical isolate 10 assessed as bacterial growth inhibition after 20 hrs by broth microdilution assay; format: functional; how it was run: as §1
# Staphylococcus aureus [20] = experiment: Bactericidal activity against methicillin-susceptible Staphylococcus aureus ATCC 25923 assessed as bacterial killing incubated for over night; format: functional
# How it was run: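 5 μL from each well was spotted on agar and incubated overnight. MBC was taken as the lowest concentration with no visible growth.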
# Staphylococcus aureus [21] = experiment: Ratio of MBC to MIC against methicillin-susceptible Staphylococcus aureus ATCC 25923; format: functional
# How it was run: (§2)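 For MBC, 5 μL from each well was spotted on agar and incubated overnight; MBC is the lowest concentration with no visible growth. Ratio taken as MBC over MIC.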
# Staphylococcus aureus [22] = experiment: Bactericidal activity against methicillin-resistant Staphylococcus aureus ATCC 43300 assessed as bacterial killing incubated for over night; format: functional; how it was run: as §2
# Staphylococcus aureus [23] = experiment: Bactericidal activity against heterogeneous vancomycin-intermediate Staphylococcus aureus Mu3 ATCC 700698 assessed as bacterial killing incubated for over night; format: functional; how it was run: as §2
# Staphylococcus aureus [24] = experiment: Ratio of MBC to MIC against heterogeneous vancomycin-intermediate Staphylococcus aureus Mu3 ATCC 700698; format: functional; how it was run: as §2
# Staphylococcus aureus [25] = experiment: Bactericidal activity against vancomycin-intermediate resistant Staphylococcus aureus Mu50 ATCC 700699 assessed as bacterial killing incubated for over night; format: functional; how it was run: as §2
# Staphylococcus aureus [26] = experiment: Ratio of MBC to MIC against vancomycin-intermediate resistant Staphylococcus aureus Mu50 ATCC 700699; format: functional; how it was run: as §2
# Staphylococcus aureus [27] = experiment: Bactericidal activity against Vancomycin-resistant Staphylococcus aureus HIP11714 assessed as bacterial killing incubated for over night; format: functional; how it was run: as §2
# Staphylococcus aureus [28] = experiment: Antibacterial activity against methicillin-susceptible Staphylococcus aureus ATCC 25923 in presence of glutathione; format: functional
# How it was run: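 Broth microdilution MIC: a 0.5 McFarland suspension from overnight culture was diluted 1:100 in cation-adjusted Mueller Hinton broth supplemented with glutathione 100 μM. It was exposed to serial dilutions for 20 h at 37 °C. MIC was taken as the lowest concentration with no visible growth.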
# Staphylococcus aureus [29] = experiment: Antibacterial activity against methicillin-susceptible Staphylococcus aureus ATCC 25923 in presence of 0.05% v/v albumin; format: functional
# Staphylococcus aureus [30] = experiment: Antibacterial activity against methicillin-susceptible Staphylococcus aureus ATCC 25923 in presence of 5% v/v serum; format: functional
# Staphylococcus aureus [31] = experiment: Antibacterial activity against methicillin-susceptible Staphylococcus aureus ATCC 25923 in presence of 10% v/v serum; format: functional
Structure (SMILES),diameter of the inhibition zone (DIZ) (Klebsiella pneumoniae) [mm],diameter of the inhibition zone (DIZ) (Enterobacter cloacae) [mm],diameter of the inhibition zone (DIZ) (Escherichia coli) [mm],diameter of the inhibition zone (DIZ) (Acinetobacter baumannii [3]) [mm],diameter of the inhibition zone (DIZ) (Bacillus anthracis) [mm],diameter of the inhibition zone (DIZ) (Enterococcus faecium) [mm],diameter of the inhibition zone (DIZ) (Enterococcus faecalis) [mm],diameter of the inhibition zone (DIZ) (Staphylococcus aureus [4]) [mm],diameter of the inhibition zone (DIZ) (Staphylococcus aureus [5]) [mm],diameter of the inhibition zone (DIZ) (Staphylococcus aureus [6]) [mm],diameter of the inhibition zone (DIZ) (Staphylococcus aureus [7]) [mm],diameter of the inhibition zone (DIZ) (Staphylococcus aureus [8]) [mm],diameter of the inhibition zone (DIZ) (Staphylococcus aureus [9]) [mm],diameter of the inhibition zone (DIZ) [10] [mm],diameter of the inhibition zone (DIZ) (Acinetobacter baumannii [11]) [mm],diameter of the inhibition zone (DIZ) (Pseudomonas aeruginosa) [mm],MIC (Staphylococcus aureus [12]) [µM],MIC (Staphylococcus aureus [13]) [µM],MIC (Staphylococcus aureus [14]) [µM],MIC (Staphylococcus aureus [15]) [µM],other results
Oc1cc(Cl)ccc1Oc1ccc(Cl)cc1Cl,–,–,–,–,–,–,–,–,–,–,–,–,–,–,–,–,–,–,–,–,Activity (Staphylococcus aureus [1]): Active; Activity (Staphylococcus aureus [2]): Active
CCCCCCSSc1ccccn1,0,8,0,0,>50,13,20,47,40,49,45,>50,46,>50,0,0,25,50,50,50,MIC (Staphylococcus aureus [16]): 25 µM; MIC (Staphylococcus aureus [17]): 50 µM; MIC50 (Staphylococcus aureus [18]): 50 µM; MIC90 (Staphylococcus aureus [18]): 50 µM; MIC50 (Staphylococcus aureus [19]): 50 µM; MIC90 (Staphylococcus aureus [19]): 50 µM
CCCCCCCCCSSc1ccccn1,0,0,0,0,25,8,8,20,19,22,22,30,21,41,0,0,12.5,6.25,25,6.25,MBC (Staphylococcus aureus [20]): > 50 µM; Ratio (Staphylococcus aureus [21]): >4; MBC (Staphylococcus aureus [22]): > 50 µM; MBC (Staphylococcus aureus [23]): > 50 µM; Ratio (Staphylococcus aureus [24]): >8; MIC (Staphylococcus aureus [16]): 1.56 µM; MBC (Staphylococcus aureus [25]): 25 µM; Ratio (Staphylococcus aureus [26]): 16; MIC (Staphylococcus aureus [17]): 12.5 µM; MBC (Staphylococcus aureus [27]): > 50 µM; MIC50 (Staphylococcus aureus [18]): 6.25 µM; MIC90 (Staphylococcus aureus [18]): 12.5 µM; MIC50 (Staphylococcus aureus [19]): 6.25 µM; MIC90 (Staphylococcus aureus [19]): 12.5 µM; MIC (Staphylococcus aureus [28]): 50 µM; MIC (Staphylococcus aureus [29]): 25 µM; MIC (Staphylococcus aureus [30]): 25 µM; MIC (Staphylococcus aureus [31]): 50 µM
CCCCCSSc1ccccn1,0,8,0,0,>50,24,23,32,22,21,27,24,22,>50,0,0,50,50,> 50,50,MIC (Staphylococcus aureus [16]): 50 µM; MIC (Staphylococcus aureus [17]): > 50 µM; MIC50 (Staphylococcus aureus [18]): 50 µM; MIC90 (Staphylococcus aureus [18]): 50 µM; MIC50 (Staphylococcus aureus [19]): 50 µM; MIC90 (Staphylococcus aureus [19]): 50 µM
CC(C)SSc1ccccn1,0,0,0,0,0,0,0,0,0,0,0,0,0,13,0,0,–,–,–,–,–
CCCCSSc1ccccn1,0,9,0,0,48,0,15,0,0,0,0,0,0,22,0,0,–,–,–,–,–
CC(C)CCSSc1ccccn1,0,0,0,0,>50,0,0,0,0,0,11,12,14,>50,0,0,–,–,–,–,–
CSSc1ccccn1,0,10,12,15,48,0,23,20,21,25,12,13,12,21,21,0,–,–,–,–,–
